Source: ChEMBL document CHEMBL4373680, “Small antibacterial molecules highly active against drug-resistant Staphylococcus aureus” (Medchemcomm, 2019)
In brackets after ≈: the same amount, converted by molar mass. Activity calls are given as the source filed them. No cut-off for these calls is given here.

Columns and labels:
Staphylococcus aureus [1] = experiment: Antibacterial activity against methicillin-resistant Staphylococcus aureus ATCC 33591 after 24 hrs by tecan plate reader analysis; type: functional; conditions: ATCC 33591, 24 h
Method in brief: (§1)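 Colony grown 24 h on NB agar at 37 °C, then 6 h in nutrient broth to mid-log (10⁸ CFU/mL by drop plating), diluted to 10⁵ CFU/mL in Mueller Hinton broth; added 9:1 to two-fold serial compound dilutions in MHB. Incubated 24 h, 37 °C; OD600 read. Triplicate per concentration, experiment run twice; MIC taken from the range of triplicate OD values.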

Escherichia coli = experiment: Antibacterial activity against Escherichia coli MTCC 443 after 24 hrs by tecan plate reader analysis; type: functional
Method in brief: (§2)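 Broth microdilution MIC. Glycerol stocks grown on MacConkey agar 24 h at 37 °C, then a single colony in nutrient broth 6 h to mid-log (~10⁸ CFU/mL). Cells diluted to 10⁵ CFU/mL in Mueller Hinton broth and added to two-fold compound dilutions. Incubated 24 h at 37 °C, OD600 read. Triplicate wells, experiment run twice.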

Acinetobacter baumannii = experiment: Antibacterial activity against Acinetobacter baumannii MTCC 1425 after 24 hrs by tecan plate reader analysis; type: functional; method in brief: as §2
Klebsiella pneumoniae = experiment: Antibacterial activity against Klebsiella pneumoniae ATCC 700603 after 24 hrs by tecan plate reader analysis; type: functional; method in brief: as §2
Pseudomonas aeruginosa = experiment: Antibacterial activity against Pseudomonas aeruginosa MTCC 424 after 24 hrs by tecan plate reader analysis; type: functional; method in brief: as §2
[2] = Hemolytic activity in human erythrocytes after 1 hr; type: ADME, cell-based, Erythrocyte
Method in brief: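 Heparinized donor blood. Erythrocytes washed three times in PBS and resuspended to 5 vol%, then mixed 3:1 with compound serially diluted in water. Incubated 1 h at 37 °C and centrifuged. Supernatant A540 read; % hemolysis relative to water and 0.1 vol% Triton-X controls.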

Staphylococcus aureus [3] = experiment: Antibiofilm activity against Staphylococcus aureus R3545 assessed as reduction in biofilm biomass at 32 ug/ml incubated for 24 hrs followed by plating on agar plate for 24 hrs by crystal violet staining assay relative to control; type: functional; conditions: R3545, 24 h
Method in brief: (§3)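 Biofilms grown 24 h static at 37 °C on coverslips (10⁵ CFU/mL in nutrient broth, 1% glucose, 1% NaCl) and treated 24 h, then PBS-washed, air-dried 10–15 min, stained with 0.1% w/v crystal violet 5–10 min, washed, dye recovered in 95% ethanol; OD 522 nm read. Run twice, mean with standard deviation.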

Staphylococcus aureus [4] = experiment: Antibiofilm activity against Staphylococcus aureus ATCC 33591 assessed as reduction in biofilm biomass at 32 ug/ml incubated for 24 hrs followed by plating on agar plate for 24 hrs by crystal violet staining assay relative to control; type: functional; conditions: ATCC 33591, 24 h; method in brief: as §3
Staphylococcus aureus [5] = experiment: Antibacterial activity against vancomycin-resistant Staphylococcus aureus clinical isolate 1 after 24 hrs by tecan plate reader analysis; type: functional; conditions: clinical isolate 1, 24 h; method in brief: as §1
Staphylococcus aureus [6] = experiment: Antibacterial activity against vancomycin-resistant Staphylococcus aureus clinical isolate 4 after 24 hrs by tecan plate reader analysis; type: functional; conditions: clinical isolate 4, 24 h; method in brief: as §1
Staphylococcus aureus [7] = experiment: Bactericidal activity against metabolically inactive stationary phase methicillin-resistant Staphylococcus aureus ATCC 33591 assessed as reduction in bacterial colony formation at 32 ug/ml incubated for 6 hrs followed by plating on agar plate for 24 hrs by visual counting analysis; type: functional, organism-based
Staphylococcus aureus [8] = experiment: Bactericidal activity against metabolically inactive stationary phase methicillin-resistant Staphylococcus aureus R3545 assessed as reduction in bacterial colony formation at 32 ug/ml incubated for 6 hrs followed by plating on agar plate for 24 hrs by visual counting analysis; type: functional, organism-based
Staphylococcus aureus [9] = experiment: Antibacterial activity against methicillin-resistant Staphylococcus aureus R3545 clinical isolate after 24 hrs by tecan plate reader analysis; type: functional; conditions: R3545, 24 h; method in brief: as §1
Staphylococcus aureus [10] = experiment: Antibacterial activity against methicillin-resistant Staphylococcus aureus R3889 clinical isolate after 24 hrs by tecan plate reader analysis; type: functional; conditions: R3889, 24 h; method in brief: as §1
Staphylococcus aureus [11] = experiment: Antibacterial activity against methicillin-resistant Staphylococcus aureus R3890 clinical isolate after 24 hrs by tecan plate reader analysis; type: functional; conditions: R3890, 24 h; method in brief: as §1
[12] = Selectivity index, ratio of HC50 for human erythrocytes to MIC for Escherichia coli MTCC 443; type: toxicity; conditions: read-out: Selectivity Index
[13] = Klebsiella pneumoniae, 700603, 24 h

| Molecule | MIC (Staphylococcus aureus [1]) [µg/mL] | MIC (Escherichia coli; MTCC 443, 24 h) [µg/mL] | MIC (Acinetobacter baumannii; MTCC 1425, 24 h) [µg/mL] | MIC (Klebsiella pneumoniae; [13]) [µg/mL] | MIC (Pseudomonas aeruginosa; MTCC 424, 24 h) [µg/mL] | HC50 at 1 h [2] [µg/mL] | also measured |
| --- | --- | --- | --- | --- | --- | --- | --- |
| CCCCCCCCNC(=O)C[N+](C)(CCO)CCCCCCCC[N+](C)(CCO)CC(=O)NCCCCCCCC.[Br-].[Br-] (centres undefined) | 0.5 to 1 | 1 to 2 | 8 | 8 | 16 | 61 | – |
| COLISTIN | – | – | – | – | – | – | MIC (Escherichia coli): 1 µg/mL; MIC (Acinetobacter baumannii): 0.5 µg/mL; MIC (Klebsiella pneumoniae): 1 µg/mL; MIC (Pseudomonas aeruginosa): 1 µg/mL |
| CCCCCCCCNC(=O)C[N+](C)(CCO)CCCCCCCCCCCC[N+](C)(CCO)CC(=O)NCCCCCCCC.[Br-].[Br-] (centres undefined) | 0.25 | 0.5 to 1 | 2 | 2 | 4 | 12 | – |
| CN[C@H](CC(C)C)C(=O)N[C@H]1C(=O)N[C@@H](CC(N)=O)C(=O)N[C@H]2C(=O)N[C@H]3C(=O)N[C@H](C(=O)N[C@H](C(=O)O)c4cc(O)cc(O)c4-c4cc3ccc4O)[C@H](O)c3ccc(c(Cl)c3)Oc3cc2cc(c3O[C@@H]2O[C@H](CO)[C@@H](O)[C@H](O)[C@H]2O[C@H]2C[C@](C)(N)[C@H](O)[C@H](C)O2)Oc2ccc(cc2Cl)[C@H]1O [VANCOMYCIN] | 0.5 to 1 (≈ 0.345 to 0.69 µM) | – | – | – | – | – | inhibition at 32 µg/mL (Staphylococcus aureus [3]): 10%; inhibition at 32 µg/mL (Staphylococcus aureus [4]): 10%; MIC (Staphylococcus aureus [5]): 512 µg/mL (≈ 353 µM); MIC (Staphylococcus aureus [6]): 512 µg/mL (≈ 353 µM); Activity (Staphylococcus aureus [7]): inactive; Activity (Staphylococcus aureus [8]): inactive |
| CCCCCCCCCCNC(=O)C[N+](C)(CCO)CCC[N+](C)(CCO)CC(=O)NCCCCCCCCCC.[Br-].[Br-] (centres undefined) | 1 | 1 | 2 | 4 | 2 | 34 | – |
| CCCCCCNC(=O)C[N+](C)(CCO)CCCCCCCC[N+](C)(CCO)CC(=O)NCCCCCC.O=C([O-])C(F)(F)F.O=C([O-])C(F)(F)F (centres undefined) | 128 | 256 | > 256 | > 256 | > 256 | > 1020 | – |
| CCCCCCCCCCCCNC(=O)C[N+](C)(CCO)CCC[N+](C)(CCO)CC(=O)NCCCCCCCCCCCC.[Br-].[Br-] (centres undefined) | 2 | 16 | 8 | 128 to 256 | 64 to 128 | 37 | – |
| COc1cccc(OC)c1C(=O)N[C@@H]1C(=O)N2[C@@H]1SC(C)(C)[C@@H]2C(=O)O [METHICILLIN] | > 32 | – | – | – | – | – | MIC (Staphylococcus aureus [9]): 16 to 32 µg/mL (≈ 42.1 to 84.1 µM); MIC (Staphylococcus aureus [10]): 16 to 32 µg/mL (≈ 42.1 to 84.1 µM); MIC (Staphylococcus aureus [11]): > 32 µg/mL |
| CCCCCCNC(=O)C[N+](C)(CCO)CCCCCCCCCC[N+](C)(CCO)CC(=O)NCCCCCC.O=C([O-])C(F)(F)F.O=C([O-])C(F)(F)F (centres undefined) | 8 | 8 | 256 | > 256 | 256 | > 1020 | selectivity ratio [12]: 125 |
| CCCCCCCCNC(=O)C[N+](C)(CCO)CCC[N+](C)(CCO)CC(=O)NCCCCCCCC.[Br-].[Br-] (centres undefined) | 2 | 16 | 32 | 32 | 8 | 178 | – |
| CCCCCCCCCCCCNC(=O)C[N+](C)(CCO)CCCCCC[N+](C)(CCO)CC(=O)NCCCCCCCCCCCC.[Br-].[Br-] (centres undefined) | 1 to 2 | 8 | 4 | 128 | 128 to 256 | 31 | – |
| CCCCCCCCCCNC(=O)C[N+](C)(CCO)CCCCCC[N+](C)(CCO)CC(=O)NCCCCCCCCCC.[Br-].[Br-] (centres undefined) | 0.5 | 1 | 2 | 2 to 4 | 4 | 31 | – |
| CCCCCCCCCCCCNC(=O)C[N+](C)(CCO)CCCCCCCCCCCC[N+](C)(CCO)CC(=O)NCCCCCCCCCCCC.[Br-].[Br-] (centres undefined) | 2 to 4 | 32 | 32 | 128 to 256 | 64 | 22 | – |
| CCCCCCCCNC(=O)C[N+](C)(CCO)CCCCCCCCCC[N+](C)(CCO)CC(=O)NCCCCCCCC.[Br-].[Br-] (centres undefined) | 0.25 to 0.5 | 0.5 | 4 | 4 | 4 | 28 | – |
| CCCCCCCCCCNC(=O)C[N+](C)(CCO)CCCCCCCCCC[N+](C)(CCO)CC(=O)NCCCCCCCCCC.[Br-].[Br-] (centres undefined) | 0.5 | 2 | 1 | 4 | 8 | 18 | – |
| CCCCCCCCCCCCNC(=O)C[N+](C)(CCO)CCCCCCCCCC[N+](C)(CCO)CC(=O)NCCCCCCCCCCCC.[Br-].[Br-] (centres undefined) | 4 | 32 | 8 | 64 to 128 | 64 to 128 | 32 | – |
| CCCCCCNC(=O)C[N+](C)(CCO)CCCCCC[N+](C)(CCO)CC(=O)NCCCCCC.O=C([O-])C(F)(F)F.O=C([O-])C(F)(F)F (centres undefined) | 256 | > 256 | > 256 | > 256 | > 256 | > 1020 | – |
| CCCCCCCCCCCCNC(=O)C[N+](C)(CCO)CCCCCCCC[N+](C)(CCO)CC(=O)NCCCCCCCCCCCC.[Br-].[Br-] (centres undefined) | 2 | 32 | 4 | 64 | 64 to 128 | 29 | – |
| CCCCCCCCCCNC(=O)C[N+](C)(CCO)CCCCCCCCCCCC[N+](C)(CCO)CC(=O)NCCCCCCCCCC.[Br-].[Br-] (centres undefined) | 2 | 4 | 2 | 16 | 32 | 16 | – |
| CCCCCCNC(=O)C[N+](C)(CCO)CCC[N+](C)(CCO)CC(=O)NCCCCCC.O=C([O-])C(F)(F)F.O=C([O-])C(F)(F)F (centres undefined) | 256 | > 256 | > 256 | > 256 | > 256 | > 1020 | – |
| CCCCCCCCCCNC(=O)C[N+](C)(CCO)CCCCCCCC[N+](C)(CCO)CC(=O)NCCCCCCCCCC.[Br-].[Br-] (centres undefined) | 0.5 | 1 | 1 | 2 | 4 | 25 | – |
